From ChEMBL document CHEMBL3351654, “Synthesis, biological evaluation, and 3D QSAR study of 2-methyl-4-oxo-3-oxetanylcarbamic acid esters as N-acylethanolamine acid amidase (NAAA) inhibitors” (J Med Chem, 2014)

Target: T1, N-acylethanolamine-hydrolyzing acid amidase (Rattus norvegicus, UniProt Q5KTC7)
T1 sequence (Q5KTC7 whole entry): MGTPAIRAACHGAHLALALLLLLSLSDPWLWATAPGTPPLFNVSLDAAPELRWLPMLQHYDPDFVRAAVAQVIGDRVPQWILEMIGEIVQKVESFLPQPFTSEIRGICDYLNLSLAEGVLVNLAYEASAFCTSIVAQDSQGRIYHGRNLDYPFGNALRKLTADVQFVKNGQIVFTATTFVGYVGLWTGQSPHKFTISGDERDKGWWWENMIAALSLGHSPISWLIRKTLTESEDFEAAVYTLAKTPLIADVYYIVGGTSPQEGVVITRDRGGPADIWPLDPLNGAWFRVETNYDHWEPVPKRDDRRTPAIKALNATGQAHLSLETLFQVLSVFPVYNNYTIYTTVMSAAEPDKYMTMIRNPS
Assay: Inhibition of NAAA in Sprague-Dawley rat lung assessed as inhibition of hydrolysis of 10-cis-heptadecenoylethanolamide by UPLC/MS method
How it was run: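 Native NAAA enzyme prepared from rat lungs, not a recombinant construct. The substrate, 10-cis-heptadecenoylethanolamide, is an unnatural fatty acid ethanolamide. Inhibition of its hydrolysis was measured, and the median inhibitory concentration (IC50) was reported.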

| Compound | IC50 (read-out: pIC50 (converted)) | IC50 (read-out: IC50) |
| --- | --- | --- |
| C[C@@H]1OC(=O)[C@@H]1NC(=O)OCCCCCc1ccccc1 | 52.5 nM | – |
| C[C@@H]1OC(=O)[C@@H]1NC(=O)OC(C)(C)C | – | 6350 nM |
| C[C@@H]1OC(=O)[C@@H]1NC(=O)OC(C)(C)CCCCc1ccccc1 | 316 nM | – |
| CCCCCOC(=O)N[C@H]1C(=O)O[C@H]1C | – | 760 nM |
| CCCCCCCOC(=O)N[C@H]1C(=O)O[C@H]1C | 44.7 nM | – |
| C[C@@H]1OC(=O)[C@@H]1NC(=O)OCCOCCc1ccccc1 | 148 nM | – |
| C[C@@H]1OC(=O)[C@@H]1NC(=O)OCCCCCl | – | 288 nM |
| CCCCC1(OC(=O)N[C@H]2C(=O)O[C@H]2C)COC1 | – | 3760 nM |
| C[C@@H]1OC(=O)[C@@H]1NC(=O)OC1(CCCCc2ccccc2)COC1 | – | 520 nM |
| C[C@@H]1OC(=O)[C@@H]1NC(=O)OCCCCCCCc1ccccc1 | – | 39 nM |
| C[C@@H]1OC(=O)[C@@H]1NC(=O)OCC#Cc1ccccc1 | – | 20 nM |
| C[C@@H]1OC(=O)[C@@H]1NC(=O)OCc1ccc(-c2ccsc2)cc1 | 20.9 nM | 22 nM |
| C[C@@H]1OC(=O)[C@@H]1NC(=O)OCc1ccc(C2CCCCC2)cc1 | – | 7 nM |
| C[C@@H]1OC(=O)[C@@H]1NC(=O)OCc1ccc(OC2CCCCC2)cc1 | – | 23 nM |
| C[C@@H]1OC(=O)[C@@H]1NC(=O)OCc1ccc2c(c1)OCO2 | – | 176 nM |
| CCCCCCCC#CCOC(=O)N[C@H]1C(=O)O[C@H]1C | – | 77 nM |

Now from value to compound:

| IC50 (read-out: pIC50 (converted)) | IC50 (read-out: IC50) | Compound |
| --- | --- | --- |
| – | 2090 nM | C[C@@H]1OC(=O)[C@@H]1NC(=O)OCc1ccccc1 |
| 7.24 nM | – | C[C@@H]1OC(=O)[C@@H]1NC(=O)OCc1ccc(-c2ccccc2)cc1 |
| 85.1 nM | – | C[C@@H]1OC(=O)[C@@H]1NC(=O)OCCCc1ccccc1 |
| 51.3 nM | – | C[C@@H]1OC(=O)[C@@H]1NC(=O)OCCCOCc1ccccc1 |
| – | 240 nM | C[C@@H]1OC(=O)[C@@H]1NC(=O)OCCCCCc1ccc(F)cc1 |
| – | 11 nM | C[C@@H]1OC(=O)[C@@H]1NC(=O)OCc1ccc(-c2ccc(F)cc2)cc1 |
| – | 29 nM | Cc1ccc(-c2ccc(COC(=O)N[C@H]3C(=O)O[C@H]3C)cc2)cc1 |
| – | 36 nM | C[C@@H]1OC(=O)[C@@H]1NC(=O)OCc1ccc(-c2ccc(C(F)(F)F)cc2)cc1 |
| – | 15 nM | CCCCc1ccc(COC(=O)N[C@H]2C(=O)O[C@H]2C)cc1 |
| – | 22 nM | C[C@@H]1OC(=O)[C@@H]1NC(=O)OCc1ccc(C(C)(C)C)cc1 |
| – | 28 nM | C[C@@H]1OC(=O)[C@@H]1NC(=O)OCc1ccc(-c2sccc2Br)cc1 |
| – | 13 nM | Cc1ccc2sc(COC(=O)N[C@H]3C(=O)O[C@H]3C)cc2c1 |
